Experimental data: publication PMC3048907 (Journal of medicinal chemistry, 2011)
Blank lines part the entries; values can stand above or below the compound they belong to.

What was measured:
[1] = tested on: KB-VIN (MDR line overexpressing P-glycoprotein); test: Antiproliferative activity assay; format: cell-based, human; settings: SRB assay, three days in culture; NA = not active, 20 μg/mL did not reach 50% inhibition
KB-VIN versus KB = settings: P-gp overexpressing MDR tumor cell line vs non-MDR; cited from earlier work
human tumor cell lines = test: Antiproliferative activity across the human tumor cell line panel; format: cell-based
How it was run: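 Cells kept in RPMI-1640 with 25 mM HEPES, 0.25% bicarbonate, 10% FBS and 100 μg/mL kanamycin; trypsinized, seeded at 1500–7500 cells/well. Test compound added from DMSO stock diluted in medium (DMSO ≤0.5% v/v). After 3 days, cells fixed in cold 50% TCA, stained with 0.4% sulforhodamine B, A562 read. GI50 = 50% growth reduction vs untreated; mean of ≥3 determinations.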

tubulin = test: Tubulin assembly assay; format: biochemical; settings: 10 μM tubulin, 20 min at 30 °C, highest concentration evaluated 40 μM
[2] = tested on: A549 cells (microtubules and spindles); test: Immunofluorescence staining of tubulin; format: cell-based, human; settings: for microtubules (α-tubulin immunofluorescence) / mitotic spindles (α-tubulin immunofluorescence): A549, 24 h, 0.1 nM 21, 100 nM colchicine, 1.5 nM pacritaxel, 500 nM doxorubicin; for concentration at which antimicrotubule activity was seen: within 24 hr
KB-VIN cells = test: Verapamil reversal experiments; format: cell-based, human; settings: for effect of verapamil co-treatment on cytotoxic activity (MDR-selectivity): co-treatment with verapamil 1 μg/mL

- GI50 KB-VIN [1]: active
SMILES: CC1=C(O)C(C)(C)c2oc(-c3ccccc3)cc(=O)c2C1=O [Compound 1, desmosdumotin B]
- selectivity index [collateral sensitivity (CS), activity ratio of MDR line versus non-MDR line] (KB-VIN versus KB): greater than 20
- activity against all non-MDR tumor cells (human tumor cell lines): non-active

- GI50 KB-VIN [1]: active
- Inhibition of tubulin assembly IC50 ± SD (tubulin): inactive
- IC50 (tubulin; read-out: Inhibition of tubulin assembly IC50 ± SD): > 40 µM
SMILES: CCC1=C(O)c2c(oc(-c3ccccc3)cc2=O)C(CC)(CC)C1=O [Compound 2]
- activity against all non-MDR tumor cells (human tumor cell lines): non-active

- Inhibition of tubulin assembly IC50 ± SD (tubulin): Not obtainable ^c
SMILES: CCC1=C(O)c2c(oc(-c3ccc4ccccc4c3)cc2=O)C(CC)(CC)C1=O [Compound 11, 2-(Naphthalen-2′-yl)-6,8,8-triethyldesmosdumotin B]

SMILES: CCC1=C(O)c2c(oc(-c3csc4ccccc34)cc2=O)C(CC)(CC)C1=O [Compound 21, 2-(Benzo[b]thiophen-3′-yl)-6,8,8-triethyldesmosdumotin B]
- microtubules (α-tubulin immunofluorescence) [2]: undetectable
- mitotic spindles (α-tubulin immunofluorescence) [2]: undetectable
- fold lower concentration than colchicine for antimicrotubule activity ([2]; A549 cells, 24 hr): 1000 fold
- concentration at which antimicrotubule activity was seen ([2]; A549 cells): 0.1 nM

SMILES: CCC1=C(O)c2c(oc(-c3csc4ccc(Br)cc34)cc2=O)C(CC)(CC)C1=O [Compound 24, 2-(5′-Bromobenzo[b]thiophen-3′-yl)-6,8,8-triethyldesmosdumotin B]
- effect of verapamil co-treatment on cytotoxic activity (MDR-selectivity) (KB-VIN cells): partially reversed

SMILES: CCC1=C(O)c2c(oc(-c3cccc4ccsc34)cc2=O)C(CC)(CC)C1=O [Compound 27, 2-(Benzo[b]thiophen-7′-yl)-6,8,8-triethyldesmosdumotin B]
- effect of verapamil co-treatment on cytotoxic activity (MDR-selectivity) (KB-VIN cells): partially reversed

SMILES: COc1cc2c(c(OC)c1OC)-c1ccc(OC)c(=O)cc1[C@@H](NC(C)=O)CC2 [colchicine]
- microtubules (α-tubulin immunofluorescence) [2]: undetectable
- mitotic spindles (α-tubulin immunofluorescence) [2]: undetectable
- concentration at which antimicrotubule activity was seen ([2]; A549 cells): 100 nM

SMILES: COc1cccc2c1C(=O)c1c(O)c3c(c(O)c1C2=O)C[C@@](O)(C(=O)CO)C[C@@H]3O[C@H]1C[C@H](N)[C@H](O)[C@H](C)O1 [doxorubicine]
- microtubules (α-tubulin immunofluorescence) [2]: detectable
- mitotic spindles (α-tubulin immunofluorescence) [2]: undetectable

SMILES: CC(=O)O[C@H]1C(=O)[C@@]2(C)[C@H]([C@H](OC(=O)c3ccccc3)[C@]3(O)C[C@H](OC(=O)[C@H](O)[C@@H](NC(=O)c4ccccc4)c4ccccc4)C(C)=C1C3(C)C)[C@]1(OC(C)=O)CO[C@@H]1C[C@@H]2O [pacritaxel]
- microtubules (α-tubulin immunofluorescence) [2]: detectable
- mitotic spindles (α-tubulin immunofluorescence) [2]: clearly seen

SMILES: COc1ccc(CCN(C)CCCC(C#N)(c2ccc(OC)c(OC)c2)C(C)C)cc1OC (stereo not shown) [verapamil]
- effect of verapamil alone on replication of KB-VIN cells (KB-VIN cells; verapamil 1 μg/mL): no effect
